Measurements reported in paper PMC7127107 (Bioorganic & Medicinal Chemistry, 2013).

Assays:
[1] = Cytotoxicity in Vero cells; type: cell-based; conditions: African green monkey
Procedure, shortened: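 Vero cells were seeded at 1 × 10^5 cells/well and grown for 48 h. They were then exposed for 72 h to twofold serial dilutions of test compound (5–600 μg/mL or μM). MTT was added for 4 h at 37 °C, and formazan was dissolved in 0.04 M HCl–isopropanol. Absorbance was read at 540 nm minus 655 nm background. CC50 came from regression analysis; experiments were run three times.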

[2] = test system: PEDV SM98 strain; test: Simultaneous-treatment antiviral assay; type: cell-based, porcine epidemic diarrhea virus; conditions: for IC50: Porcine epidemic diarrhea virus, Vero, read-out: Simultaneous-treatment IC50; for selectivity ratio at 72 h: African green monkey, Vero cells infected with PEDV SM98 strain
Procedure, shortened: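 Test compound at various concentrations was premixed with PEDV SM98 (MOI 0.01) for 1 h at 4 °C. The mixture was put on near-confluent Vero monolayers (1 × 10^5 cells/well) for 1 h with occasional rocking, then replaced with fresh medium; triplicate wells. After 72 h, MTT was read (4 h, 37 °C; A540 minus 655 nm). IC50 came from regression analysis, and SI = CC50/IC50.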

[3] = test system: PEDV SM98 strain; test: Post-treatment antiviral assay; type: cell-based, porcine epidemic diarrhea virus; conditions: for IC50: Porcine epidemic diarrhea virus, Vero, read-out: Post-treatment IC50
Procedure, shortened: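 Near-confluent Vero monolayers (1 × 10^5 cells/well) were infected with PEDV SM98 at MOI 0.01 for 1 h with occasional rocking. Inoculum was replaced by EMEM containing test compound (1–200 μM), in triplicate. After 72 h, viability was read by MTT (4 h, 37 °C; A540 minus 655 nm). IC50 came from regression analysis, and SI = CC50/IC50.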

[4] = test system: PEDV (SM98 strain); test: Hemagglutination inhibition; type: cell-based, porcine epidemic diarrhea virus; conditions: 4 HAU PEDV, rabbit RBCs, 1 h room temperature
Procedure, shortened: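 PEDV at 4 HAU was mixed with an equal volume of twofold serial dilutions of test compound in PBS (pH 7.4), with PBS alone as negative control, for 1 h at 4 °C. The mixture was combined with an equal volume of 1% rabbit RBC suspension and incubated 1 h at room temperature. Experiments were run three times.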

[5] = test system: PEDV; test: Quantitative real-time RT-PCR of intracellular viral RNA; type: cell-based, porcine epidemic diarrhea virus
[6] = test system: PEDV; test: Western blot of viral spike; type: cell-based, porcine epidemic diarrhea virus
Procedure, shortened: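 Vero cells at about 90% confluence were infected with PEDV at MOI 0.01 for 1 h, then cultured with 30 μM test compound or 0.5% DMSO. Cells were harvested at 6, 12, 18 and 24 h and lysed, and proteins were separated on Bis–Tris gels and blotted to nitrocellulose. Blots were probed with anti-S antibody (12 h, 4 °C) and HRP secondary, then developed by chemiluminescence; GAPDH served as loading control.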

[7] = test system: PEDV (SM98 strain); test: Confocal immunofluorescence imaging of PEDV-infected Vero cells; type: cell-based, porcine epidemic diarrhea virus; conditions: 30 μM, 24 h

Row | IC50 [2] | IC50 [3] | Structure (SMILES) | CC50 at 72 h [1] | Simultaneous-treatment IC50 ([2]; mixed with virus 0.01 MOI 1 h at 4 °C, Vero cells, 72 h) | selectivity ratio at 72 h [2] | selectivity ratio at 72 h ([3]; African green monkey, Vero cells infected with PEDV SM98 strain) | Minimum concentration that completely inhibited viral hemagglutination ([4]; listed as dieckol (5)) | Viral RNA levels, early stage ([5]; 30 μM, 6 and 12 h after infection) | Viral RNA levels, late stage ([5]; 30 μM, 18 and 24 h after infection, vs untreated/infected cells (0.5% DMSO)) | Viral RNA levels relative to vehicle-treated cells ([5]; 50 μM, 24 h after infection, ORF3 gene normalized to GAPDH) | Effect on viral RNA levels ([5]; 5–50 μM, 24 h after infection) | Synthesis of viral proteins, late stage ([6]; 30 μM, 18 and 24 h) | Synthesis of viral proteins (S protein) ([6]; 5–50 μM, 24 h post-infection) | Number of fluorescence-positive, PEDV-infected cells [7] | Minimum concentration that completely inhibited viral hemagglutination ([4]; listed as eckol (2))
1 | > 200 µM | > 200 µM | Oc1cc(O)cc(O)c1 [Compound 1, phloroglucinol] | 374 ± 4 µM | did not show significant inhibitory effects |  |  |  |  |  |  |  |  |  |  | 
2 | 16.6 ± 3 µM | 14.6 ± 1.3 µM | Oc1cc(O)cc(Oc2c(O)cc(O)c3c2Oc2c(O)cc(Oc4c(O)cc(Oc5c(O)cc(O)c6c5Oc5c(O)cc(O)cc5O6)cc4O)cc2O3)c1 [Compound 5, dieckol] | 490.6 ± 1.6 µM |  | 29.5 | 33.6 | 3.8 to 5.4 µM | largely unchanged | markedly decreased | 30–40% | significantly reduced viral RNA levels in dose-dependent manner | strongly inhibited | inhibited the synthesis of viral proteins | reduced the number of fluorescence-positive, PEDV-infected cells | 
3 | 22.5 ± 2.2 µM | > 200 µM | Oc1cc(O)cc(Oc2c(O)cc(O)c3c2Oc2c(O)cc(O)cc2O3)c1 [Compound 2, eckol] | 388.3 ± 2.6 µM |  | 17.2 |  |  |  |  |  |  |  |  |  | 3.8 to 5.4 µM
